Screening results deposited in PubChem by Columbia University Molecular Screening Center.
This is one part of a sample in which hits are shown more often than they occur.
INS promoter act: TRM-6 insulin promoter activation. TRM-6 cells, insulin promoter eGFP reporter, imaging; plate-scaled: unstimulated 0, stimulated control 100. activation, % at 2 µM. 130,000 tested, 0.81% active;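 active = activation at 2 µM above a set limit, confirmed on inspection of the cell images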;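 also: share of cells whose green reporter signal exceeds an intensity cutoff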
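material = TRM-6 human fetal islet cells, insulin promoter–eGFP reporter | input = 1,000 TRM-6 cells seeded per well | benchmarks = stimulated versus unstimulated wells as plate controls | measured by = automated fluorescence imaging of paraformaldehyde-fixed, Hoechst-counterstained cells, green channel | schedule = compound exposure 48 h, 37 °C | reagent = tamoxifen at 0.75 µM added at seeding for reporter induction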
Large screens that a line does not name were inactive.

Cc1ccc2c(c1)N(CCC(=O)N1CCC3(CC1)OCCO3)C(=O)CO2	none
COc1ccccc1Cn1c(SCC#N)nc2cc(C(=O)N3CCC4(CC3)OCCO4)ccc2c1=O	none
C=CCn1c(=O)c(C=Nc2cccnc2Cl)c(O)n(CCCC)c1=O	none
Nc1ccc(Cl)cc1C(=O)c1ccccc1Cl	INS promoter act 433
Cc1ccc(Cc2c(C)nc3nc(SCC(=O)N4CCC5(CC4)OCCO5)nn3c2C)cc1	INS promoter act 125
CC12CN3CC(C)(CN(C1)C31CCOCC1)C2=O	none
CCOC(=O)N1CCN(C(C)C(=O)c2c[nH]c3ccccc23)CC1 (configuration not stated)	none
Cc1sc(-n2c(C)cc(C=C3C(=O)NC(=O)NC3=O)c2C)c(C#N)c1C	none
O=P(O)(O)C#Cc1ccccc1	none
Cc1ccc(S(=O)(=O)NC(Cc2cnc[nH]2)C(=O)O)cc1 (configuration not stated)	none
CC12CCC3C(CC=C4CC5(CCC43C)OCCO5)C1CCC2=O (configuration not stated)	none
CC1(C)C(C(=O)NN2C(=O)c3ccccc3C2=O)C1(C)C	none
O=C(N/N=C\C1C(=O)NC(=S)N(c2ccccc2)C1=O)c1ccc(O)cc1 (configuration not stated)	none
CN(C)c1cccc2c(C#N)ccc(N(C)C)c12	none
Cc1cc2ccccc2c(=O)n1CC(=O)NCC(=O)N1CCC2(CC1)OCCO2	none
CCSP1(=S)N=C(N2CCOCC2)C(C#N)=C2CCCN21 (configuration not stated)	none
Cc1nn(Cc2ccccc2)c(C)c1C(=O)OCC(=O)NC1CCS(=O)(=O)C1 (configuration not stated)	none
O=C(c1cc(-c2ccccc2)on1)N1CCC2(CC1)OCCO2	none
COc1ccc(N=Cc2c(O)n(-c3ccc(C)cc3)c(=O)[nH]c2=O)cc1	none
Cc1ccc(C2=NC(C)(C)N3C2C3c2ccc([N+](=O)[O-])cc2)cc1 (configuration not stated)	none
Cc1cc(NC(=O)CCl)no1	none
Cc1ccc(-n2c(O)c(/C=N/N3CCCCC3c3cccnc3)c(=O)[nH]c2=S)cc1 (configuration not stated)	none
CN1CCN(Cc2ccccc2Sc2ccccc2)CC1	none
CCN(CC)c1ccc(N=Cc2c(O)n(-c3cc(OC)ccc3OC)c(=O)[nH]c2=O)cc1	INS promoter act 650
O=[N+]([O-])[N-][n+]1cnn(Cc2ccc(Cl)cc2)c1	INS promoter act 141
CC1CCC[C@H](O)CCCCCc2cc(O)cc(O)c2C(=O)O1 (some centres not stated)	none
Cn1c(O)c(C(=NCCc2c[nH]c3ccccc23)c2ccccc2)c(=O)n(C)c1=O	none
Cc1sc2nc(COC(=O)Cc3ccccc3)[nH]c(=O)c2c1C	none
COC(=NC1CCCC1)C(O)c1c[nH]c2ccccc12 (configuration not stated)	INS promoter act 667
CN1/C(=C\C=C2C(=O)NC(=O)NC2=O)C(C)(C)c2ccccc21	none
Cc1ccc(S(=O)(=O)CC(C)(O)C(=O)Nc2cccc(C(F)(F)F)c2)cc1 (configuration not stated)	INS promoter act 212
Nc1ccc2c(c1)oc1ccccc12	none
CN1/C(=C\C=C\C2=[N+](C)c3ccc4ccccc4c3C2(C)C)C(C)(C)c2ccccc21	INS promoter act 151
O=C(COc1ccc(Cl)cc1)N1CCN(Cc2ccc([N+](=O)[O-])cc2)CC1	none
CC(C)N1CCC2(CC1)NC(CO)(CO)CO2	none
CC(C)n1cc(C(=O)N(CC(=O)NC(C)(C)C)Cc2ccccc2)cn1	none
CCP(=S)(CC)c1ccc(N(C)C)cc1	INS promoter act 396
Cc1ccc(CS(=O)(=O)CCC(=O)N2CCC3(CC2)OCCO3)cc1	none
OC(CCNCCc1c[nH]c2ccccc12)C(F)(F)F (configuration not stated)	none
CCCC(=O)OCC[N+](C)(C)C	none
CC(=O)N1N=C2C3CCN(CC3)C2C1c1cccc2ccccc12 (configuration not stated)	none
CN1CCN(/N=C/c2c(O)n(C)c(=O)n(C)c2=O)CC1	none
O=C(c1ccc(N2CC3CC(C2)c2cccc(=O)n2C3)c([N+](=O)[O-])c1)N1CCCCC1 (configuration not stated)	none
CC(=Nc1c(C)n(C)n(-c2ccccc2)c1=O)c1c(O)n(Cc2ccccc2)c(=O)[nH]c1=O	none
O=C(CNS(=O)(=O)c1cccs1)N1CCC2(CC1)OCCO2	none
O=C1NC(=O)C(CCc2ccncc2)(Cc2ccc([N+](=O)[O-])cc2)C(=O)N1	none
Cc1c(N=Cc2c(O)n(CCc3ccc(F)cc3)c(=O)[nH]c2=O)c(=O)n(-c2ccccc2)n1C	INS promoter act 400
CN1CCC(C)(O)C2CCCCC21 (configuration not stated)	none
CCCNc1nc(OC)nc(N2CC3CC(C2)c2cccc(=O)n2C3)n1 (configuration not stated)	none
OC(CNC1CCCCC1)C(F)(F)F (configuration not stated)	none
O=C(C1CC(=O)N(C2CCCCCCC2)C1)N1CCC2(CC1)OCCO2 (configuration not stated)	none
COc1c(C)cc(C(=O)C2CCCN(Cc3ccccn3)C2)cc1C (configuration not stated)	INS promoter act 319
CC(=O)N(C1=NCCCS1)c1ccccc1Cl	none
O=C(c1ccc2c(c1)OCO2)C1CCCN(Cc2ccccn2)C1 (configuration not stated)	none
O=C(O)C1C2CCC(O2)C1C(=O)NC1CCCCC1 (configuration not stated)	none
CCN(CC)c1ccc(/C=N/c2sc3c(c2C#N)C2CCN3CC2)c(O)c1	INS promoter act 285
CN(C)CCCN=Cc1c(O)n(CCc2ccccc2)c(=O)[nH]c1=O	none
CSc1ccc(C(=O)C2CCCN(Cc3cc4ccccc4[nH]3)C2)cc1 (configuration not stated)	none
CC1CCC/C=C/C2CC(O)CC2C(O)/C=C/C(=O)O1 (configuration not stated)	INS promoter act 228
O=C(NCc1ccc(C(=O)N2CCC3(CC2)OCCO3)cc1)c1cccc(Br)c1	INS promoter act 227
O=c1c2ccccc2[se]n1-c1ccccc1	none
CCOC(=O)c1ccc(N=Cc2c(O)n(-c3ccccc3F)c(=S)[nH]c2=O)cc1	none
CC(Cc1ccccc1)[n+]1cc(/N=C(\[O-])N(C)C)on1 (configuration not stated)	none
CCC(C)NC(=O)CN1C(=O)CN=C(c2ccccc2)c2ccccc21 (configuration not stated)	none
CN1C(=O)N(C)C(=O)C2(Cc3c(ccc4ccccc34)N(C)C2)C1=O	INS promoter act 129
Cc1ccccc1NC1(C#N)CCCCC1	none
Cc1c(C(=O)N2CCC3(CC2)OCCO3)sc2ncnc(N3CCN(c4ccccn4)CC3)c12	none
CN1CSC(=S)N(C)C1	none
CC(C)CCC1(CN2CCCC2=O)C(=O)NC(=O)NC1=O	none
C=CC(C)C(C(=O)c1ccccc1)N(C)C (configuration not stated)	none
